According to ChEMBL document CHEMBL4819096, “Antibacterial activity of noscapine analogs” (Bioorg Med Chem Lett, 2021):
In brackets after ≈: the same amount, converted by molar mass. Activity calls are given as the source filed them. The calls are words filed in the database; no cut-off is given here.

Tests used:
Escherichia coli [1] = test: Antibacterial activity against Escherichia coli assessed as inhibition of bacterial growth measured after 16 to 20 hrs by two-fold serial microbroth dilution method; type: functional; conditions: time 16-20 hrs
Outline: (§1)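 Broth microdilution in LB and M9 medium. Inoculum adjusted to about 5 × 10⁵ cells/ml. Compound diluted twofold serially in microplate wells, then plates covered and incubated at 37 °C with shaking. Growth read as OD600. MIC taken as the lowest concentration giving no growth after 16–20 h.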

Pseudomonas aeruginosa [2] = test: Antibacterial activity against Pseudomonas aeruginosa R42 assessed as inhibition of bacterial growth measured after 16 to 20 hrs by two-fold serial microbroth dilution method; type: functional, organism-based; conditions: time 16-20 hrs; outline: as §1
Hafnia alvei = test: Antibacterial activity against Ampicillin resistant Hafnia alvei O31 assessed as inhibition of bacterial growth measured after 16 to 20 hrs by two-fold serial microbroth dilution method; type: functional, organism-based; conditions: time 16-20 hrs
Outline: (§2)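 Broth microdilution MIC in LB and M9 medium. Inoculum adjusted to about 5 × 10⁵ cells/ml. Compound serially diluted twofold. Plates covered and incubated at 37 °C with shaking. OD600 read; MIC taken as the lowest concentration giving no growth after 16–20 h.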

Escherichia coli [3] = test: Antibacterial activity against Escherichia coli ATCC25922 assessed as inhibition of bacterial growth measured after 16 to 20 hrs by two-fold serial microbroth dilution method; type: functional, organism-based; conditions: ATCC 25922, time 16-20 hrs; outline: as §1
Morganella morganii = test: Antibacterial activity against Morganella morganii R36 assessed as inhibition of bacterial growth measured after 16 to 20 hrs by two-fold serial microbroth dilution method; type: functional, organism-based; conditions: time 16-20 hrs; outline: as §1
Klebsiella aerogenes = test: Antibacterial activity against Enterobacter aerogenes R41 assessed as inhibition of bacterial growth measured after 16 to 20 hrs by two-fold serial microbroth dilution method; type: functional, organism-based; conditions: time 16-20 hrs; outline: as §1
[4] = Cytotoxicity against human HEK293 cells assessed as reduction in cell viability measured after 28 hrs by PrestoBlue reagent based fluorescence analysis
Outline: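 HEK293 cells seeded at 25*10³ per well in DMEM with 10% FBS, 2 mM L-Glu and 50 µg/ml gentamicin. Cells held 24 h at 37 °C, 5% CO2 before compound was added (final DMSO 0.1%), then incubated 28 h. Viability read by PrestoBlue fluorescence at 590 nm, expressed relative to 0.1% DMSO control (100%). CC50 derived by curve fitting.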

Proteus sp. = test: Antibacterial activity against ampicillin/cefotaxime/tetracycline/ceftriaxone/fosfomycin-resistant Proteus sp. O14 assessed as inhibition of bacterial growth measured after 16 to 20 hrs by two-fold serial microbroth dilution method; type: functional, organism-based; conditions: time 16-20 hrs; outline: as §2
HEK293 [5] = test: Induction of cell cycle arrest in human HEK293 cells assessed as increase in accumulation of apoptotic cells at sub G1 phase at 14.9 uM after 24 hrs by propidium iodide staining based flow cytometry; conditions: hek293, 24 h
Outline: (§3)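 HEK293 cells exposed to compound or vehicle (0.1% DMSO), then harvested by centrifugation (400 × g, 5 min). Fixed/permeabilized in ice-cold 70% ethanol for 24 h at −20 °C, PBS-washed twice, treated with RNase A (0.5 mg/ml) for 5 min at room temperature, then PI (50 µg/ml) for 30 min. DNA content measured by flow cytometry on a linear scale. At least duplicate runs; mean ± S.E.M.; Wilcoxon test versus vehicle.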

Enterobacter = test: Antibacterial activity against Enterobacter sp. O54 assessed as inhibition of bacterial growth measured after 16 to 20 hrs by two-fold serial microbroth dilution method; type: functional, organism-based; conditions: time 16-20 hrs; outline: as §1
Bacillus subtilis = test: Antibacterial activity against Bacillus subtilis 3HM assessed as inhibition of bacterial growth measured after 16 to 20 hrs by two-fold serial microbroth dilution method; type: functional, organism-based; conditions: time 16-20 hrs; outline: as §1
Candida albicans = test: Antibacterial activity against ampicillin/cefotaxime/tetracycline/ceftriaxone/fosfomycin-resistant Candida albicans 181210169-1 assessed as inhibition of fungal growth measured after 16 to 20 hrs by two-fold serial microbroth dilution method; type: functional, organism-based; conditions: time 16-20 hrs; outline: as §2
Klebsiella pneumoniae = test: Antibacterial activity against ampicillin/fosfomycin-resistant Klebsiella pneumonia 181210171-2 assessed as inhibition of bacterial growth measured after 16 to 20 hrs by two-fold serial microbroth dilution method; type: functional, organism-based; conditions: time 16-20 hrs; outline: as §2
Aeromonas = test: Antibacterial activity against Aeromonas sp. O9 assessed as inhibition of bacterial growth measured after 16 to 20 hrs by two-fold serial microbroth dilution method; type: functional, organism-based; conditions: time 16-20 hrs; outline: as §1
Pseudomonas aeruginosa [6] = test: Antibacterial activity against ampicillin/cefotaxime-resistant Pseudomonas aeruginosa ATCC 27853 assessed as inhibition of bacterial growth measured after 16 to 20 hrs by two-fold serial microbroth dilution method; type: functional, organism-based; conditions: time 16-20 hrs; outline: as §2
Enterobacter cloacae = test: Antibacterial activity against ampicillin/cefotaxime/tetracycline/ceftriaxone-resistant Enterobacter cloacae O3 assessed as inhibition of bacterial growth measured after 16 to 20 hrs by two-fold serial microbroth dilution method; type: functional, organism-based; conditions: time 16-20 hrs; outline: as §2
Proteus vulgaris = test: Antibacterial activity against Proteus vulgaris O41 assessed as inhibition of bacterial growth measured after 16 to 20 hrs by two-fold serial microbroth dilution method; type: functional, organism-based; conditions: time 16-20 hrs; outline: as §1
HEK293 [7] = test: Induction of cell cycle arrest in human HEK293 cells assessed as increase in accumulation of cells at G2/M phase at 14.9 uM after 24 hrs by propidium iodide staining based flow cytometry; conditions: hek293, 24 h; outline: as §3
Klebsiella oxytoca = test: Antibacterial activity against Klebsiella oxytoca R48 assessed as inhibition of bacterial growth measured after 16 to 20 hrs by two-fold serial microbroth dilution method; type: functional, organism-based; conditions: time 16-20 hrs; outline: as §1
Staphylococcus aureus = test: Antibacterial activity against Fosfomycin resistant Staphylococcus aureus ATCC USA 206 assessed as inhibition of bacterial growth measured after 16 to 20 hrs by two-fold serial microbroth dilution method; type: functional, organism-based; conditions: time 16-20 hrs; outline: as §2
Citrobacter koseri = test: Antibacterial activity against Citrobacter koseri R38 assessed as inhibition of bacterial growth measured after 16 to 20 hrs by two-fold serial microbroth dilution method; type: functional, organism-based; conditions: time 16-20 hrs; outline: as §1
HEK293 [8] = test: Induction of cell cycle arrest in human HEK293 cells assessed as decrease in accumulation of cells at G1 phase at 14.9 uM measured after 24 hrs by propidium iodide staining based flow cytometry; conditions: hek293, 24 h; outline: as §3
Escherichia coli [9] = test: Antibacterial activity against ampicillin/cefotaxime/tetracycline/ceftriaxone-resistant Escherichia coli mx7 assessed as inhibition of bacterial growth measured after 16 to 20 hrs by two-fold serial microbroth dilution method; type: functional, organism-based; conditions: time 16-20 hrs; outline: as §2
HEK293 [10] = test: Induction of cell cycle arrest in human HEK293 cells assessed as increase in accumulation of apoptotic cells at sub G1 phase at 12.6 uM after 72 hrs by propidium iodide staining based flow cytometry; conditions: hek293, 72 h; outline: as §3
HEK293 [11] = test: Induction of cell cycle arrest in human HEK293 cells assessed as increase in accumulation of cells at S phase at 12.6 uM after 24 hrs by propidium iodide staining based flow cytometry; conditions: hek293, 24 h; outline: as §3

| Structure (SMILES) | MIC (Escherichia coli [1]) | Activity (Pseudomonas aeruginosa [2]) | Activity (Hafnia alvei) | Activity (Escherichia coli [3]) | Activity (Morganella morganii) | Activity (Klebsiella aerogenes) | CC50 at 28 h [4] | Activity (Proteus sp.) | Activity (Enterobacter) | Activity (Bacillus subtilis) | Activity (Candida albicans) | Activity (Klebsiella pneumoniae) | Activity (Aeromonas) | Activity (Pseudomonas aeruginosa [6]) | Activity (Enterobacter cloacae) | Activity (Proteus vulgaris) | Activity (Klebsiella oxytoca) | Activity (Staphylococcus aureus) | Activity (Citrobacter koseri) | Activity (Escherichia coli [9]) | other results |
| --- | --- | --- | --- | --- | --- | --- | --- | --- | --- | --- | --- | --- | --- | --- | --- | --- | --- | --- | --- | --- | --- |
| COc1c2c(cc3c1C(CC(=O)/C=C/C1=C(C)CCCC1(C)C)[N+](C)(C)CC3)OCO2.[I-] (stereo not given) | 22.6 µM | Active | Active | Active | Active | Active | 14.9 µM | inactive | inactive | Active | Active | Active | Active | inactive | Active | inactive | Active | Active | inactive | Active | Activity (HEK293 [5]): Toxic; Activity (HEK293 [7]): Toxic; Activity (HEK293 [8]): Toxic |
| COc1c2c(cc3c1C(CC(=O)/C=C/C1C(C)=CCCC1(C)C)[N+](C)(C)CC3)OCO2 (stereo not given) | 22.6 µM | inactive | inactive | inactive | inactive | inactive | 16.2 µM | inactive | inactive | Active | inactive | inactive | inactive | inactive | inactive | inactive | inactive | inactive | inactive | inactive | – |
| COc1c2c(cc3c1C(CC(=O)/C=C/C1CC=C(C)CC1C)[N+](C)(C)CC3)OCO2 (stereo not given) | 46.3 µM | inactive | inactive | Active | Active | inactive | 10.4 µM | inactive | inactive | Active | Active | inactive | inactive | inactive | inactive | inactive | inactive | Active | inactive | Active | – |
| CCCc1ccc(C(=O)CC2c3c(cc4c(c3OC)OCO4)CC[N+]2(C)C)cc1.[I-] (stereo not given) | 11.3 µM | Active | Active | Active | Active | Active | 12.6 µM | Active | Active | Active | Active | Active | Active | inactive | Active | Active | inactive | Active | inactive | Active | Activity (HEK293 [10]): Toxic; Activity (HEK293 [11]): Toxic |
| COc1c2c(cc3c1C(CC(=O)c1ccc(CC(C)C)cc1)[N+](C)(C)CC3)OCO2 (stereo not given) | 23.3 µM | Active | Active | Active | Active | Active | 13.3 µM | Active | Active | Active | Active | Active | Active | inactive | Active | Active | Active | Active | Active | Active | – |
| COc1c2c(cc3c1C(CC(=O)c1c(O)n(C)c(=S)n(C)c1=O)N(C)CC3)OCO2 (stereo not given) | 115 µM (≈ 50 µg/mL) | inactive | inactive | inactive | inactive | inactive | > 100 µM | inactive | Active | Active | Active | inactive | inactive | inactive | inactive | inactive | inactive | Active | inactive | inactive | – |
| CCOc1ccc(/C=C/C(=O)CC2c3c(cc4c(c3OC)OCO4)CC[N+]2(C)C)cc1 (stereo not given) | 90.7 µM | inactive | inactive | inactive | inactive | inactive | 17.8 µM | inactive | inactive | inactive | inactive | inactive | inactive | inactive | inactive | Active | inactive | Active | inactive | inactive | – |
| COc1c2c(cc3c1C(CC(=O)c1ccc4c5c(cccc15)CC4)[N+](C)(C)CC3)OCO2 (stereo not given) | 12.2 µM | inactive | inactive | inactive | inactive | inactive | 17 µM | inactive | inactive | Active | inactive | inactive | inactive | inactive | inactive | inactive | inactive | inactive | inactive | inactive | – |
